Laboratory results from ChEMBL document CHEMBL1156144, “Biaryl ethers as novel non-nucleoside reverse transcriptase inhibitors with improved potency against key mutant viruses” (J Med Chem, 2009).

How the values were obtained:
[1] = test system: Human immunodeficiency virus; test: Antiviral activity against HIV with reverse transcriptase K103N mutant infected in human MT2 cells assessed as inhibition of viral replication measuring p24 level after 3 days in presence of 10% fetal bovine serum; type: functional; details: Human immunodeficiency virus 1, MT2, Serum, 72 h; read-out: CIC95
How it was run: (§1)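 Multiple-cycle replication (Spread) assay in MT2 cells with H9IIIB-background mutant virus. Cells were infected overnight at moi ≈ 0.01 without compound, washed, then cultured 3 days across a range of compound concentrations in medium with 10% FBS. p24 was measured in supernatants. CIC95 is the lowest concentration inhibiting replication by ≥95%, reported as the geometric mean of ≥2 determinations.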

[2] = target: Cytochrome P450 2D6 (Homo sapiens, UniProt P10635); test: Inhibition of CYP2D6; type: ADME
[3] = Clearance in rhesus monkey at 1 mg/kg, iv; type: ADME, organism-based, Macaca mulatta; parameters: dose 1 mg/kg, route intravenous; details: in vivo
[4] = test system: Human immunodeficiency virus; test: Antiviral activity against HIV with reverse transcriptase G190A mutant assessed as inhibition of viral replication; type: functional, organism-based; details: Human immunodeficiency virus 1
[5] = Inhibition of RNA-dependent DNA polymerase activity of wild type HIV reverse transcriptase assessed as BrdU incorporation by standard ECL assay; parameters: species or system Human immunodeficiency virus
How it was run: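 Purified recombinant wild-type RT polymerase activity was measured using a 500-nt heteropolymeric RNA template and a biotinylated DNA primer. BrdU incorporation was detected with a ruthenylated anti-BrdU antibody by electrochemiluminescence. Ki is the geometric mean of at least two determinations, each within 25% of the mean.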

[6] = test system: Rattus norvegicus; test: AUC in Sprague-Dawley rat at 10 mg/kg, po; type: ADME, organism-based, Plasma; parameters: dose 10 mg/kg, route oral; details: in vivo
[7] = Clearance in Beagle dog at 0.5 mg/kg, iv; type: ADME, organism-based, Canis lupus familiaris; parameters: dose 0.5 mg/kg, route intravenous; details: in vivo
[8] = Half life in rhesus monkey at 1 mg/kg, iv; type: ADME, organism-based, Macaca mulatta; parameters: dose 1 mg/kg, route intravenous; details: in vivo
[9] = test system: Human immunodeficiency virus; test: Antiviral activity against HIV with reverse transcriptase K103N/P225H double mutant assessed as inhibition of viral replication; type: functional, organism-based; details: Human immunodeficiency virus 1
[10] = Volume of distribution in rhesus monkey at 1 mg/kg, iv; type: ADME, organism-based, Macaca mulatta; parameters: dose 1 mg/kg, route intravenous; details: in vivo
[11] = test system: Canis familiaris; test: AUC in Beagle dog at 1 mg/kg, po; type: ADME, organism-based, Canis lupus familiaris, Plasma; parameters: dose 1 mg/kg, route oral; details: in vivo
[12] = test system: Human immunodeficiency virus; test: Antiviral activity against HIV with reverse transcriptase L100I/K103N double mutant assessed as inhibition of viral replication; type: functional, organism-based; details: Human immunodeficiency virus 1
[13] = target: Cytochrome P450 3A4 (Homo sapiens, UniProt P08684); test: Inhibition of CYP3A4; type: ADME
[14] = Oral bioavailability in rhesus monkey at 5 mg/kg; details: in vivo
[15] = Clearance in Sprague-Dawley rat at 2 mg/kg, iv; type: ADME, organism-based; parameters: dose 2 mg/kg, route intravenous; details: in vivo
[16] = Volume of distribution in Sprague-Dawley rat at 2 mg/kg, iv; type: ADME, organism-based; parameters: dose 2 mg/kg, route intravenous; details: in vivo
[17] = test system: Human immunodeficiency virus; test: Antiviral activity against HIV with reverse transcriptase K103N mutant assessed as inhibition of viral replication; type: functional, organism-based; details: Human immunodeficiency virus 1
[18] = test system: Human immunodeficiency virus; test: Antiviral activity against HIV with reverse transcriptase G190S mutant assessed as inhibition of viral replication; type: functional, organism-based; details: Human immunodeficiency virus 1
[19] = test system: Rhesus monkey; test: AUC in rhesus monkey at 5 mg/kg, po; type: ADME, organism-based, Macaca mulatta, Plasma; parameters: dose 5 mg/kg, route oral; details: in vivo
[20] = test system: Canis familiaris; test: Cardiotoxicity in conscious cardiovascular dog assessed as mean arterial pressure at 10 mg/kg, iv; type: toxicity, organism-based, Canis lupus familiaris, Heart; parameters: dose 10 mg/kg, route intravenous; details: in vivo
[21] = test system: Human immunodeficiency virus; test: Antiviral activity against HIV with reverse transcriptase L100I mutant assessed as inhibition of viral replication; type: functional, organism-based; details: Human immunodeficiency virus 1
[22] = test system: Human immunodeficiency virus; test: Antiviral activity against HIV with reverse transcriptase K103N/Y181C double mutant infected in human MT2 cells assessed as inhibition of viral replication measuring p24 level after 3 days in presence of 10% fetal bovine serum; type: functional; details: Human immunodeficiency virus 1, MT2, Serum, 72 h; read-out: CIC95; how it was run: as §1
[23] = target: Human immunodeficiency virus type 1 reverse transcriptase (Human immunodeficiency virus 1, UniProt Q72547, K103N); test: Inhibition of RNA-dependent DNA polymerase activity of recombinant HIV reverse transcriptase K103N mutant assessed as BrdU incorporation by standard ECL assay
[24] = test system: Human immunodeficiency virus; test: Antiviral activity against HIV with reverse transcriptase Y181C mutant infected in human MT2 cells assessed as inhibition of viral replication measuring p24 level after 3 days in presence of 10% fetal bovine serum; type: functional; details: Human immunodeficiency virus 1, MT2, Serum, 72 h; read-out: CIC95; how it was run: as §1
[25] = test system: Rattus norvegicus; test: AUC in Sprague-Dawley rat at 2 mg/kg, iv; type: ADME, organism-based, Plasma; parameters: dose 2 mg/kg, route intravenous; details: in vivo
[26] = Volume of distribution in Beagle dog at 0.5 mg/kg, iv; type: ADME, organism-based, Canis lupus familiaris; parameters: dose 0.5 mg/kg, route intravenous; details: in vivo
[27] = test system: Human immunodeficiency virus; test: Antiviral activity against HIV with reverse transcriptase K101E/Y181C/G190A mutant assessed as inhibition of viral replication; type: functional, organism-based; details: Human immunodeficiency virus 1
[28] = test system: Canis familiaris; test: Cardiotoxicity in conscious cardiovascular dog assessed as heart rate at 10 mg/kg, iv; type: toxicity, organism-based, Canis lupus familiaris; parameters: dose 10 mg/kg, route intravenous; details: in vivo
[29] = test system: Human immunodeficiency virus; test: Antiviral activity against HIV with reverse transcriptase Y181C/G190A double mutant assessed as inhibition of viral replication; type: functional, organism-based; details: Human immunodeficiency virus 1
[30] = test system: Human immunodeficiency virus; test: Antiviral activity against HIV with reverse transcriptase K103N/Y181C/G190A mutant assessed as inhibition of viral replication; type: functional, organism-based; details: Human immunodeficiency virus 1
[31] = test system: Human immunodeficiency virus; test: Antiviral activity against HIV with reverse transcriptase K103N/Y181C double mutant assessed as inhibition of viral replication; type: functional, organism-based; details: Human immunodeficiency virus 1
[32] = Oral bioavailability in Sprague-Dawley rat at 10 mg/kg; type: ADME, organism-based; details: in vivo
[33] = test system: Human immunodeficiency virus; test: Antiviral activity against HIV with reverse transcriptase V106A/G190A/F227L mutant assessed as inhibition of viral replication; type: functional, organism-based; details: Human immunodeficiency virus 1
[34] = test system: Human immunodeficiency virus; test: Antiviral activity against wild type HIV H9-3B infected in human MT2 cells assessed as inhibition of viral replication measuring p24 level after 3 days in presence of 10% fetal bovine serum; type: functional; details: Human immunodeficiency virus 1, MT2, Serum; read-out: CIC95
How it was run: (§2)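 Multiple-cycle spread assay in MT2 cells with wild-type H9IIIB virus. Cells were infected overnight at moi ≈ 0.01 without compound, washed, then cultured 3 days across varying compound concentrations in RPMI 1640 with 10% FBS or 50% NHS. p24 was measured in supernatants. CIC95 is the lowest concentration inhibiting replication ≥95%, as the geometric mean of ≥2 determinations.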

[35] = test system: Human immunodeficiency virus; test: Antiviral activity against wild type HIV H9-3B infected in human MT2 cells assessed as inhibition of viral replication measuring p24 level after 3 days in presence of 50% normal human serum; type: functional; details: Human immunodeficiency virus 1, H9-3B, 72 h, read-out: CIC95; how it was run: as §2
[36] = Half life in Beagle dog at 0.5 mg/kg, iv; type: ADME, organism-based, Canis lupus familiaris; parameters: dose 0.5 mg/kg, route intravenous; details: in vivo
[37] = Oral bioavailability in Beagle dog at 1 mg/kg; type: ADME, organism-based, Canis lupus familiaris; details: in vivo
[38] = test system: Human immunodeficiency virus; test: Antiviral activity against HIV with reverse transcriptase Y188L mutant assessed as inhibition of viral replication; type: functional, organism-based; details: Human immunodeficiency virus 1
[39] = Half life in Sprague-Dawley rat at 2 mg/kg, iv; type: ADME, organism-based; parameters: dose 2 mg/kg, route intravenous; details: in vivo
[40] = test system: Canis familiaris; test: Cardiotoxicity in conscious cardiovascular dog assessed as electrocardiogram at 10 mg/kg, iv; type: toxicity, organism-based, Canis lupus familiaris, Heart; parameters: dose 10 mg/kg, route intravenous; details: in vivo
[41] = test system: Human immunodeficiency virus; test: Antiviral activity against HIV with reverse transcriptase MDRC4 mutant assessed as inhibition of viral replication; type: functional, organism-based; details: Human immunodeficiency virus 1
[42] = test system: Human immunodeficiency virus; test: Antiviral activity against HIV with reverse transcriptase K103N/G190A double mutant assessed as inhibition of viral replication; type: functional, organism-based; details: Human immunodeficiency virus 1
[43] = test system: Human immunodeficiency virus; test: Antiviral activity against HIV with reverse transcriptase Y181C mutant assessed as inhibition of viral replication; type: functional, organism-based; details: Human immunodeficiency virus 1
[44] = test system: Human immunodeficiency virus; test: Antiviral activity against HIV with reverse transcriptase K101E/G190A double mutant assessed as inhibition of viral replication; type: functional, organism-based; details: Human immunodeficiency virus 1
[45] = Plasma concentration in rat at 100 mg/kg, po after 24 hrs; type: ADME, organism-based; parameters: dose 100 mg/kg, route oral
[46] = test system: Human immunodeficiency virus; test: Antiviral activity against HIV with reverse transcriptase CNDO mutant assessed as inhibition of viral replication; type: functional, organism-based; details: Human immunodeficiency virus 1

Chain of Cytochrome P450 2D6 (P10635 whole entry): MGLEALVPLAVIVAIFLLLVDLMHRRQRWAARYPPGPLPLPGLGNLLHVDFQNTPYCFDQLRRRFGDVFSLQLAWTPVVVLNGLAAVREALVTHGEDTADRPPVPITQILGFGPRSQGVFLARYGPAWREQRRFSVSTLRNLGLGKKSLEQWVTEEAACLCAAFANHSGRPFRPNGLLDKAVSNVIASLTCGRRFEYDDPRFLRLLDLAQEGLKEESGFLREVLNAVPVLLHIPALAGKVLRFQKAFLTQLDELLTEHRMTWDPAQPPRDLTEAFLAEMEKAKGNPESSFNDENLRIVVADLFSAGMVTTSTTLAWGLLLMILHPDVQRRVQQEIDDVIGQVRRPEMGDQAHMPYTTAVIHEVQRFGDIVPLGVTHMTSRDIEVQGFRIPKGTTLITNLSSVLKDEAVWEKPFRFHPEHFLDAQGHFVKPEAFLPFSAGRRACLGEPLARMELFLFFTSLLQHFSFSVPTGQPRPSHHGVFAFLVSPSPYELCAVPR
Chain of Cytochrome P450 3A4 (P08684 whole entry): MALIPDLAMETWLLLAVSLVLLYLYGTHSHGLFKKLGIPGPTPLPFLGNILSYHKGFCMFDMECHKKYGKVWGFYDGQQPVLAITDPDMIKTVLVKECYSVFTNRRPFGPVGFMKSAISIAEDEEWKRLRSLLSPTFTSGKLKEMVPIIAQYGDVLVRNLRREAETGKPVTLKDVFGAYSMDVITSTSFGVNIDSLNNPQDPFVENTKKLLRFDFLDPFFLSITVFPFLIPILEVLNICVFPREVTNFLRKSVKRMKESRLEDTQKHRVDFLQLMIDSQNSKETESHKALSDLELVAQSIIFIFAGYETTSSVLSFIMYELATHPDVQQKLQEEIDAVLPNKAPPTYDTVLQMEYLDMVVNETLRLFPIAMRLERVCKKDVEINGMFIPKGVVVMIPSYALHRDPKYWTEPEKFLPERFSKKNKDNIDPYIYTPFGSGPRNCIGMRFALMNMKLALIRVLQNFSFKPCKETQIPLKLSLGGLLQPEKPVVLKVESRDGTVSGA

Work on `N#Cc1cc(Cl)cc(Oc2cc(OCc3n[nH]c4nc(N)ccc34)cc(F)c2Cl)c1` yielded an IC95 [1] of 18 nM, an IC50 [2] of 47400 nM and a clearance [3] of 15 mL/min/kg. For the same compound, the IC50 [4] was 2 nM, the Ki [5] was 0.1 nM and the AUC [6] was 18 µM. The clearance [7] was 4 mL/min/kg, the half-life [8] was 4.2 h and the IC50 [9] was 3.3 nM. It also gave a Vd [10] of 3.6 L/kg, an AUC [11] of 6 µM and an IC50 [12] of 112 nM. For the same compound, the IC50 [13] was 4400 nM, the bioavailability [14] was 13% and the clearance [15] was 10 mL/min/kg. For the same compound, the Vd [16] was 3.5 L/kg, the IC50 [17] was 3.3 nM and the IC50 [18] was 37.3 nM. For the same compound, the AUC [19] was 1.7 µM, the Activity [20] was “Non-toxic” and the IC50 [21] was 0.6 nM. For the same compound, the IC95 [22] was 62 nM, the Ki [23] was 0.4 nM and the IC95 [24] was 14 nM. It also gave an AUC [25] of 7.4 µM, a Vd [26] of 2.3 L/kg and an IC50 [27] of 19.2 nM. For the same compound, the Activity [28] was “Non-toxic”, the IC50 [29] was 4.3 nM and the IC50 [30] was 84.3 nM. The IC50 [31] was 184 nM, the bioavailability [32] was 49% and the IC50 [33] was over 1000 nM. The IC95 [34] was 8 nM, the IC95 [35] was 69 nM and the half-life [36] was 7 h. It also gave a bioavailability [37] of 63%, an IC50 [38] of 326 nM and a half-life [39] of 4.6 h. For the same compound, the Activity [40] was “Non-toxic”, the IC50 [41] was 6.4 nM and the IC50 [42] was 9.6 nM. It also gave an IC50 [43] of 2.2 nM, an IC50 [44] of 3.4 nM and an AUC at 24 h [45] of 180 µM·h. For the same compound, the IC50 [46] was 1.1 nM.
